# Screening data as filed in PubChem.
# KCNQ1 inh = blocks the human KCNQ1 potassium channel; P51787; CHO-K1 KCNQ1, FluxOR thallium flux fluorescence; active compounds read high; B-score at 10 µM; 310,000 compounds, 1.3% hits; AID 2642;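 active means compounds whose thallium flux B-score, printed positive for inhibition, exceeds three library SD while starting fluorescence stays within three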;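 further: channel opened by potassium depolarization with thallium stimulus after 20 min compound exposure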
# KCNK9 inh = blocks the human KCNK9 two-pore domain potassium channel; Q9NPC2; HEK293 KCNK9, FluxOR thallium flux fluorescence; active compounds read low; B-score at 10 µM; 310,000 compounds, 1.2% hits; AID 488922;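 active means ratio B-score over 3 SD below the library mean, with starting fluorescence within 5 SD of its mean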;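 further: negative B-score means less thallium flux so channel inhibition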
# KCNQ1 act = potentiators or activators of human KCNQ1 potassium channel; 310,000 compounds, 0.35% hits; CHO-K1 KCNQ1, thallium flux FluxOR fluorescence; active compounds read high; P51787; B-score at 10 µM;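 active means fluorescence ratio B-score, a plate-corrected score, at least three library SD, with initial intensity B-score within 5 SD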
#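 Schedule – 37 °C overnight plating, 90-min dark dye load, 20-min compound pretreatment · System – stable KCNQ1 CHO-K1 line · Probe or stimulus – thallium- and potassium-containing depolarizing buffer · Measured by – kinetic FluxOR fluorescence, 10 s baseline plus 110 s post-stimulus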
# KCNK3 block = human KCNK3 channel inhibition, primary screen | 340,000 compounds, 0.84% hits | CHO-KCNK3 thallium flux, FluxOR fluorescence; active compounds read low | B-score at 10 µM;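 active means B-score under library mean minus 4 SD, starting fluorescence ratio at most library mean plus 5 SD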;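 further: more negative B-score means stronger inhibition of thallium flux through KCNK3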
# Target sequence (O14649 whole entry, looked up): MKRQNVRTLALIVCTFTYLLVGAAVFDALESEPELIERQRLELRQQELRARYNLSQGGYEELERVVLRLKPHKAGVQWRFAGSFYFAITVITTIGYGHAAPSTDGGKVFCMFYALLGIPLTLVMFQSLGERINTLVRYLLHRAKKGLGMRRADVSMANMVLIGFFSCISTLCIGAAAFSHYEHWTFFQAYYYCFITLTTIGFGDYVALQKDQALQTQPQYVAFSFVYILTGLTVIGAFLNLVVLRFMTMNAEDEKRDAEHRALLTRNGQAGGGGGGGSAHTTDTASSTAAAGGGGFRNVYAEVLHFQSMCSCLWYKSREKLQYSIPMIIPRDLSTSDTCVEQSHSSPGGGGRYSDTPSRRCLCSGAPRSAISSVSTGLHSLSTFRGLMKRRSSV
# Kir21 inh = inhibitors of mouse Kir2.1 inward-rectifier potassium channel; 310,000 compounds, 0.85% hits; B-score at 10 µM; HEK293-Kir2.1, FluxOR thallium flux fluorescence; active compounds read low; P35561;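 active means fluorescence ratio B-score at or below minus 3 SD of library scores, with starting-brightness B-score within 2 SD, cut at about -4.2 in these data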;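 further: channel flux triggered by added potassium and thallium sulfate stimulus; B-score of peak minus minimum fluorescence over baseline after thallium stimulus; more negative B-score means stronger Kir2.1 block with less thallium influx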
# hERG rescue = shields human hERG channel from block by proarrhythmic agents | CHO-hERG, FluxOR thallium flux, dofetilide IC70 present | activation (rescue from dofetilide block), less the hit threshold, % at 10 µM | 310,000 compounds, 0.51% hits;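 active means activation above the mean of controls blocked by dofetilide plus 5 SD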;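 further: thallium influx through hERG after potassium depolarization seen as dye fluorescence rise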
# A number is an active result; i = inactive; nt = no result shown. The list is not random: actives were taken first. Their share in the collection is about 3.8%.
SMILES,KCNQ1 inh,KCNK9 inh,KCNQ1 act,KCNK3 block,Kir21 inh,hERG rescue
O=C(OCc1nnc(-c2ccccc2)o1)c1ccc2c(c1)OCO2,i,i,i,i,i,i
CC1(c2nnc(-c3ccc(Cl)cc3)o2)CC(c2c(Cl)cccc2Cl)=NO1 (stereo unspecified),i,-7.6,i,i,i,i
O=C(NC(Cc1ccccc1)C(=O)O)/C(=C/c1ccco1)NC(=O)c1cccc([N+](=O)[O-])c1 (stereo unspecified),i,i,i,i,i,53
COc1ccccc1NC(=O)C(C)N(C)CC(=O)Nc1cccc2ccccc12 (stereo unspecified),nt,nt,nt,i,nt,nt
O=C(O)C1CCN(S(=O)(=O)c2ccc(N3CCOCC3)c([N+](=O)[O-])c2)CC1,i,i,i,i,i,i
CCCCc1sc(-c2c(C#N)c(N)nc3c2CCCCC3)cc1[N+](=O)[O-],i,-6.7,i,i,i,i
O=S(=O)(NCCSCc1c(Cl)cccc1Cl)c1ccc2c(c1)OCCO2,i,i,i,i,i,i
CC(=O)c1ccc(OCCCC(=O)Nc2ccc(C)c(S(=O)(=O)N3CCCCC3)c2)cc1,nt,nt,nt,i,nt,nt
Cc1cc(C)c(NC(=O)CN2C(=O)NC3(CCCCC3)C2=O)c(Cl)c1,i,i,i,i,i,i
Cc1ccc(/C=C/C(=O)O)cc1S(=O)(=O)Nc1ccc(C(=O)O)cc1,i,i,i,i,i,i
O=C(Nc1cccnc1)c1ccc2ccccc2c1O,i,i,i,i,i,i
c1ccc2c3c([nH]c2c1)C(C1CCCCC1)N(Cc1ncc[nH]1)CC3 (stereo unspecified),i,i,i,i,-4.62,i
C(#CCN1CCCC1)CC(c1ccccc1)c1ccccc1,i,i,i,i,-10,i
Cc1c(C)n(C)c2ccc(C(=O)NCCCN3CCN(c4ccc(F)cc4)CC3)cc12,i,i,i,i,-4.25,i
CCC(NC(=O)c1oc2ccccc2c1COC)c1ccc(OC)cc1 (stereo unspecified),i,i,i,i,-5.66,i
CCOC(=O)CCCCCN(Cc1ccccc1)S(=O)(=O)c1ccc([N+](=O)[O-])cc1,7,i,i,i,i,i
O=C(CSc1ncccc1-c1nc2ccccc2[nH]1)N1CCc2ccccc21,i,i,i,i,i,i
COc1cccc(CN2CC(C(=O)N(C)CCc3ccccc3)CCC2=O)c1 (stereo unspecified),i,i,i,i,i,i
CCN1CCN(CC(=O)n2c3c(c4ccccc42)CC(C)CC3)CC1 (stereo unspecified),i,i,i,i,i,i
CC1CCN(c2ccccc2NC(=S)NC(=O)c2ccco2)CC1,i,i,i,i,i,i
CC(=O)C1=C(C)NC(SCC(=O)c2ccc(Cl)cc2)=C(C#N)C1c1ccco1 (stereo unspecified),i,-15.1,i,i,i,i
Oc1oc(-c2cccc3ccccc23)nc1/C=N/c1nccs1,i,i,12,i,i,19
CCN=C1SC(C(=O)Nc2cccc(Br)c2)CC(=O)N1CC (stereo unspecified),i,-7.1,i,i,i,i
Cc1c(-c2ccn[nH]2)cc(NC(=O)c2ccc(Cl)cc2)c(=O)n1N,i,i,i,i,i,5.0
O=C(c1cccc(C(F)(F)F)c1)C1CCCN(C(=O)C2CCOCC2)C1 (stereo unspecified),i,i,i,i,i,i
SMILES,KCNQ1 inh,KCNK9 inh,KCNQ1 act,KCNK3 block,Kir21 inh,hERG rescue
C=CCn1c(CNS(=O)(=O)c2ccc(Cl)cc2)n[nH]c1=S,i,i,i,i,i,i
COC(=O)c1ccc(CO/N=C/c2cccc([N+](=O)[O-])c2)cc1,i,-6.68,i,i,i,i
Cc1ccc(C)c(N2CCN(C(=O)CCc3nc(-c4ccccc4C)no3)CC2)c1,nt,nt,nt,-9.2,nt,nt
CCn1cc(C(=O)OCC(=O)OC2CC(C)CCC2C(C)C)c(=O)c2ccc(C)nc21 (stereo unspecified),i,i,i,-11,i,i
Cc1ccc(C(=O)OCC(=O)N2C(C)CCCC2C)cc1S(=O)(=O)N1CCCCC1 (stereo unspecified),i,i,i,i,i,i
CCOC(=O)C1=C(C)N=c2s/c(=C/c3ccc(OCC(=O)O)cc3)c(=O)n2C1c1ccc(OC)cc1OC (stereo unspecified),6,i,i,i,i,i
Cc1ccc(OCC(=O)NNC(=S)NC(=O)C2CC2)c(C)c1,i,i,i,i,i,i
CN(CC(=O)Nc1ccccc1C(F)(F)F)C(=O)c1ccccc1Sc1ccccc1C#N,nt,nt,nt,-9.17,nt,nt
CC1CCN(C(=S)Nc2cccc(S(=O)(=O)N(C)C)c2)CC1,i,i,i,i,i,i
